Reference: ChEMBL document CHEMBL1157314, “Antibacterial, partially acetylated oligorhamnosides from Cleistopholis patens” (2006)
Values after ≈ are worked out from the molar mass of the structure shown. Active and inactive are the calls of the source. The rule behind the calls is not given here.

Key:
Type in all cases: functional
[1] = tested on: Staphylococcus aureus; test: Antibacterial activity against methicillin-resistant Staphylococcus aureus 78-13607A after 24 hrs by broth microdilution method
Summary of the method: (§1)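 Broth microdilution following NCCLS M7-A6 (2003), with inoculum at the recommended densities. Isolates were placed into panel wells with an autoinoculator and grown in cation-adjusted Mueller-Hinton broth at 35°C in ambient air for overnight to 24 h. Panels were read by eye, and the MIC was taken as no visible growth.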

[2] = tested on: Staphylococcus aureus; test: Antibacterial activity against methicillin-resistant Staphylococcus aureus ATCC 33591 after 24 hrs by broth microdilution method; details: for MIC: ATCC 33591, 24 h; summary of the method: as §1
[3] = tested on: Staphylococcus haemolyticus; test: Antibacterial activity against oxacillin-resistant Staphylococcus haemolyticus 107-1240C isolate after 24 hrs by broth microdilution method; summary of the method: as §1
[4] = tested on: Streptococcus pneumoniae; test: Antibacterial activity against penicillin-intermediate resistant Streptococcus pneumoniae ATCC 49619 after 24 hrs by broth microdilution method; details: ATCC 49619, 24 h; summary of the method: as §1
[5] = tested on: Bacillus sp.; test: Antibacterial activity against erythromycin-resistant Bacillus sp. 32-2406A isolate after 24 hrs by broth microdilution method; details: Bacillus sp. (in: firmicutes); summary of the method: as §1
[6] = tested on: Streptococcus; test: Antibacterial activity against levofloxacin-resistant beta-haemolytic sStreptococcus 19-756A isolate after 24 hrs by broth microdilution method; summary of the method: as §1
[7] = tested on: Corynebacterium jeikeium; test: Antibacterial activity against Corynebacterium jeikeium 15-196A isolate after 24 hrs by broth microdilution method
Summary of the method: (§2)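 Broth microdilution following NCCLS M7-A6 (2003) inocula; isolates transferred aseptically into panel wells with an autoinoculator; cation-adjusted Mueller-Hinton broth; incubated overnight to 24 h at 35°C in ambient air; panels read by eye, MIC taken as lowest concentration with no visible growth.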

[8] = tested on: Staphylococcus aureus; test: Antibacterial activity against oxacillin-resistant Staphylococcus aureus ATCC 33591 after 24 hrs by broth microdilution method; details: ATCC 33591, 24 h; summary of the method: as §1
[9] = tested on: Staphylococcus; test: Antibacterial activity against quinupristin/dalfopristin-resistant coagulase negative Staphylococcus 90-10840A isolate after 24 hrs by broth microdilution method; summary of the method: as §1
[10] = tested on: Enterococcus faecalis; test: Antibacterial activity against vancomycin-resistant Enterococcus faecalis 48-22D isolate with vanA phenotype after 24 hrs by broth microdilution method; summary of the method: as §1
[11] = tested on: Staphylococcus aureus; test: Antibacterial activity against linezolid-resistant Staphylococcus aureus 106-12591A isolate after 24 hrs by broth microdilution method; summary of the method: as §1
[12] = tested on: Enterococcus faecalis; test: Antibacterial activity against vancomycin-resistant Enterococcus faecalis 82-876D with vanB phenotype isolate after 24 hrs by broth microdilution method; summary of the method: as §1
[13] = tested on: Streptococcus; test: Antibacterial activity against linezolid-resistant viridans group Streptococcus 27-2832A isolate after 24 hrs by broth microdilution method; summary of the method: as §1
[14] = tested on: Staphylococcus aureus; test: Antibacterial activity against mupirocin-resistant Staphylococcus aureus 4-90A isolate after 24 hrs by broth microdilution method; summary of the method: as §1
[15] = tested on: Staphylococcus aureus; test: Antibacterial activity against oxacillin-susceptible Staphylococcus aureus ATCC 29213 after 24 hrs by broth microdilution method; details: ATCC 29213, 24 h; summary of the method: as §1
[16] = tested on: Enterococcus faecium; test: Antibacterial activity against linezolid-resistant Enterococcus faecium 11-4103A isolate after 24 hrs by broth microdilution method; summary of the method: as §1
[17] = tested on: Streptococcus pneumoniae; test: Antibacterial activity against multidrug resistant Streptococcus pneumoniae 68-2307B isolate after 24 hrs by broth microdilution method; summary of the method: as §1
[18] = tested on: Streptococcus; test: Antibacterial activity against erythromycin and clindamycin-resistant beta-haemolytic sStreptococcus 91-526D isolate after 24 hrs by broth microdilution method; summary of the method: as §1
[19] = tested on: Bacillus sp.; test: Antibacterial activity against trimethoprim/sulfamethaxazole-resistant Bacillus sp. 67-1057A isolate after 24 hrs by broth microdilution method; details: Bacillus sp. (in: firmicutes); summary of the method: as §1
[20] = tested on: Pseudomonas aeruginosa; test: Antibacterial activity against sPseudomonas aeruginosa ATCC 27853 after 24 hrs by broth microdilution method; details: ATCC 27853, 24 h; summary of the method: as §2
[21] = tested on: Streptococcus mitis; test: Antibacterial activity against penicillin-resistant Streptococcus mitis 61-2900C isolate after 24 hrs by broth microdilution method; summary of the method: as §1
[22] = tested on: Streptococcus pneumoniae; test: Antibacterial activity against penicillin-resistant Streptococcus pneumoniae 33-50B isolate after 24 hrs by broth microdilution method; summary of the method: as §1
[23] = tested on: Enterococcus faecalis; test: Antibacterial activity against gentamycin and streptomycin-resistant Enterococcus faecalis 39-11D isolate after 24 hrs by broth microdilution method; summary of the method: as §1
[24] = tested on: Corynebacterium sp.; test: Antibacterial activity against rifampin-resistant Corynebacterium sp. 58-9161A isolate after 24 hrs by broth microdilution method; summary of the method: as §1
[25] = tested on: Corynebacterium sp.; test: Antibacterial activity against doxycyclin-resistant Corynebacterium sp. 105-1513C isolate after 24 hrs by broth microdilution method; summary of the method: as §1
[26] = tested on: Streptococcus pyogenes; test: Antibacterial activity against erythromycin-resistant Streptococcus pyogenes 91-8747 isolate after 24 hrs by broth microdilution method; summary of the method: as §1
[27] = tested on: Streptococcus; test: Antibacterial activity against mupirocin-resistant viridans group sStreptococcus 32-2395A isolate after 24 hrs by broth microdilution method; summary of the method: as §1
[28] = tested on: Enterococcus faecium; test: Antibacterial activity against ampicillin and vancomycin-resistant Enterococcus faecium 24-45A isolate after 24 hrs by broth microdilution method; summary of the method: as §1
[29] = tested on: Enterococcus faecium; test: Antibacterial activity against quinupristin/dalfopristin-resistant Enterococcus faecium 65-1208A isolate after 24 hrs by broth microdilution method; summary of the method: as §1
[30] = tested on: Bacillus sp.; test: Antibacterial activity against tetracycline-resistant Bacillus sp. 107-1461D isolate after 24 hrs by broth microdilution method; details: Bacillus sp. (in: firmicutes); summary of the method: as §1
[31] = tested on: Streptococcus; test: Antibacterial activity against levafloxacin-resistant viridans group Streptococcus 107-6380A isolate after 24 hrs by broth microdilution method; summary of the method: as §1
[32] = tested on: Corynebacterium sp.; test: Antibacterial activity against streptomycin-resistant Corynebacterium sp. 61-5454A isolate after 24 hrs by broth microdilution method; summary of the method: as §1
[33] = tested on: Escherichia coli; test: Antibacterial activity against sEscherichia coli ATCC 25922 after 24 hrs by broth microdilution method; details: ATCC 25922, 24 h; summary of the method: as §2
[34] = tested on: Staphylococcus; test: Antibacterial activity against coagulase negative linezolid-resistant Staphylococcus 82-1645A isolate after 24 hrs by broth microdilution method; summary of the method: as §1
[35] = tested on: Enterococcus faecium; test: Antibacterial activity against vancomycin-resistant Enterococcus faecium 103-1232D isolate with vanB phenotype after 24 hrs by broth microdilution method; summary of the method: as §1
[36] = tested on: Bacillus cereus; test: Antibacterial activity against Bacillus cereus 24-59A isolate after 24 hrs by broth microdilution method
[37] = tested on: Enterococcus faecalis; test: Antibacterial activity against linezolid-resistant Enterococcus faecalis 15-5341 isolate after 24 hrs by broth microdilution method; summary of the method: as §1
[38] = tested on: Staphylococcus aureus; test: Antibacterial activity against quinupristin/dalfopristin-resistant Staphylococcus aureus 300-12053A isolate after 24 hrs by broth microdilution method; summary of the method: as §1
[39] = tested on: Streptococcus; test: Antibacterial activity against erythromycin-resistant and clindamycin-susceptible beta-haemolytic sStreptococcus 109-820D isolate after 24 hrs by broth microdilution method; summary of the method: as §1
[40] = tested on: Enterococcus faecalis; test: Antibacterial activity against ampicillin and vancomycin-susceptible Enterococcus faecalis ATCC 29212 after 24 hrs by broth microdilution method; details: ATCC 29212, 24 h; summary of the method: as §1
[41] = tested on: Streptococcus pneumoniae; test: Antibacterial activity against erythromycin and clindamycin-resistant Streptococcus pneumoniae 4-38B isolate after 24 hrs by broth microdilution method; summary of the method: as §1
[42] = tested on: Staphylococcus; test: Antibacterial activity against mupirocin-resistant coagulase negative Staphylococcus 63-18A isolate after 24 hrs by broth microdilution method; summary of the method: as §1
[43] = tested on: Staphylococcus epidermidis; test: Antibacterial activity against oxacillin-susceptible Staphylococcus epidermidis isolate 12-1788A isolate after 24 hrs by broth microdilution method
[44] = tested on: Enterococcus faecium; test: Antibacterial activity against vancomycin-resistant Enterococcus faecium 15-206A isolate with vanA phenotype after 24 hrs by broth microdilution method; summary of the method: as §1
[45] = tested on: Streptococcus; test: Antibacterial activity against multidrug-resistant viridans group Streptococcus 58-1602D isolate after 24 hrs by broth microdilution method; summary of the method: as §1
[46] = tested on: Streptococcus pneumoniae; test: Antibacterial activity against erythromycin-resistant and clindamycin-susceptible Streptococcus pneumoniae 35-405B isolate after 24 hrs by broth microdilution method; summary of the method: as §1

O=C(O)c1cn(C2CC2)c2cc(N3CCNCC3)c(F)cc2c1=O [CIPROFLOXACIN]
MIC [1]: > 4 µg/mL | MIC [2]: 0.5 µg/mL (≈ 1.51 µM)

CCCCCCCCCCCCO[C@@H]1O[C@@H](C)[C@H](O[C@@H]2O[C@@H](C)[C@H](OC(C)=O)[C@@H](O[C@@H]3O[C@@H](C)[C@H](OC(C)=O)[C@@H](O[C@@H]4O[C@@H](C)[C@H](OC(C)=O)[C@@H](O)[C@H]4O)[C@H]3OC(C)=O)[C@H]2O)[C@@H](O)[C@H]1O
MIC [3]: 32 µg/mL (≈ 34.1 µM) | MIC [4]: 4 µg/mL (≈ 4.26 µM) | MIC [5]: 2 µg/mL (≈ 2.13 µM) | MIC [6]: 4 µg/mL (≈ 4.26 µM) | MIC [7]: 32 µg/mL (≈ 34.1 µM) | MIC [8]: 2 µg/mL (≈ 2.13 µM) | MIC [9]: > 32 µg/mL | MIC [10]: 2 µg/mL (≈ 2.13 µM) | MIC [11]: 2 µg/mL (≈ 2.13 µM) | MIC [12]: 2 µg/mL (≈ 2.13 µM) | MIC [13]: 4 µg/mL (≈ 4.26 µM) | MIC [14]: > 2 µg/mL | MIC [15]: 4 µg/mL (≈ 4.26 µM) | MIC [16]: 2 µg/mL (≈ 2.13 µM) | MIC [17]: 4 µg/mL (≈ 4.26 µM) | MIC [18]: 4 µg/mL (≈ 4.26 µM) | MIC [1]: 1 µg/mL (≈ 1.06 µM) | MIC [19]: 2 µg/mL (≈ 2.13 µM) | MIC [20]: > 32 µg/mL | MIC [21]: 4 µg/mL (≈ 4.26 µM) | MIC [22]: 4 µg/mL (≈ 4.26 µM) | MIC [23]: 2 µg/mL (≈ 2.13 µM) | MIC [24]: 16 µg/mL (≈ 17 µM) | MIC [25]: 16 µg/mL (≈ 17 µM) | MIC [26]: 4 µg/mL (≈ 4.26 µM) | MIC [27]: 4 µg/mL (≈ 4.26 µM) | MIC [28]: 2 µg/mL (≈ 2.13 µM) | MIC [29]: 2 µg/mL (≈ 2.13 µM) | MIC [30]: 2 µg/mL (≈ 2.13 µM) | MIC [31]: 4 µg/mL (≈ 4.26 µM) | MIC [32]: 16 µg/mL (≈ 17 µM) | MIC [33]: > 32 µg/mL | MIC [34]: > 32 µg/mL | MIC [35]: 2 µg/mL (≈ 2.13 µM) | MIC [36]: 2 µg/mL (≈ 2.13 µM) | MIC [37]: 2 µg/mL (≈ 2.13 µM) | MIC [38]: 2 µg/mL (≈ 2.13 µM) | MIC [2]: 0.5 µg/mL (≈ 0.532 µM) | MIC [39]: 4 µg/mL (≈ 4.26 µM) | MIC [40]: 2 µg/mL (≈ 2.13 µM) | MIC [41]: 4 µg/mL (≈ 4.26 µM) | MIC [42]: > 32 µg/mL | MIC [43]: > 32 µg/mL | MIC [44]: 2 µg/mL (≈ 2.13 µM) | MIC [45]: 4 µg/mL (≈ 4.26 µM) | MIC [46]: 4 µg/mL (≈ 4.26 µM)

CC(=O)NC[C@H]1CN(c2ccc(N3CCOCC3)c(F)c2)C(=O)O1
Activity [1]: Active | Activity [2]: Active

CCCCCCCCCCCCO[C@@H]1O[C@@H](C)[C@H](O[C@@H]2O[C@@H](C)[C@H](OC(C)=O)[C@@H](O[C@@H]3O[C@@H](C)[C@H](OC(C)=O)[C@@H](O[C@@H]4O[C@@H](C)[C@H](O)[C@@H](OC(C)=O)[C@H]4O)[C@H]3OC(C)=O)[C@H]2O)[C@@H](O)[C@H]1O
MIC [1]: 16 µg/mL (≈ 17 µM) | MIC [2]: 8 µg/mL (≈ 8.52 µM)

Cc1onc(-c2ccccc2)c1C(=O)N[C@@H]1C(=O)N2[C@@H]1SC(C)(C)[C@@H]2C(=O)O [OXACILLIN]
MIC [1]: 8 µg/mL (≈ 19.9 µM) | MIC [2]: > 8 µg/mL

CC[C@H]1OC(=O)[C@H](C)[C@@H](O[C@H]2C[C@@](C)(OC)[C@@H](O)[C@H](C)O2)[C@H](C)[C@@H](O[C@@H]2O[C@H](C)C[C@H](N(C)C)[C@H]2O)[C@](C)(O)C[C@@H](C)C(=O)[C@H](C)[C@@H](O)[C@]1(C)O [ERYTHROMYCIN]
MIC [1]: 0.25 µg/mL (≈ 0.341 µM) | MIC [2]: > 8 µg/mL

O=C(N[C@H](CO)[C@H](O)c1ccc([N+](=O)[O-])cc1)C(Cl)Cl [CHLORAMPHENICOL]
MIC [2]: > 16 µg/mL
